Data from the M2OR odorant receptor database.

Assays:
Conditions in all cases: stereoisomer not certain
[1] = molecular target: T1, UniProt Q8VG27
T1 sequence (whole entry): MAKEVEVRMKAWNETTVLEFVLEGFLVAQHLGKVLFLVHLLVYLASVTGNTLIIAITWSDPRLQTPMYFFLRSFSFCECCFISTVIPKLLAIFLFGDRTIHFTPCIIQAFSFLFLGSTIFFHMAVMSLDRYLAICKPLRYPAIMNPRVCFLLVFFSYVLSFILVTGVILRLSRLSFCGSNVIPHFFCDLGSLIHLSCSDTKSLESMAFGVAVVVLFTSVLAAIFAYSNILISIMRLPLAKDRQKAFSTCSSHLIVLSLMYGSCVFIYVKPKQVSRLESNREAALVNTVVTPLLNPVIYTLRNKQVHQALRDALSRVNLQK
Method in brief: (§1)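 Assay methods differ from source to source, frequently being transient luciferase assays in mammalian cell lines. For each receptor–molecule pair, the label responsive (active) applies when the original authors judged the measured signal statistically different from baseline, and non-responsive (inactive) applies otherwise.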

[2] = molecular target: T2, UniProt Q8VG49
T2 sequence (whole entry): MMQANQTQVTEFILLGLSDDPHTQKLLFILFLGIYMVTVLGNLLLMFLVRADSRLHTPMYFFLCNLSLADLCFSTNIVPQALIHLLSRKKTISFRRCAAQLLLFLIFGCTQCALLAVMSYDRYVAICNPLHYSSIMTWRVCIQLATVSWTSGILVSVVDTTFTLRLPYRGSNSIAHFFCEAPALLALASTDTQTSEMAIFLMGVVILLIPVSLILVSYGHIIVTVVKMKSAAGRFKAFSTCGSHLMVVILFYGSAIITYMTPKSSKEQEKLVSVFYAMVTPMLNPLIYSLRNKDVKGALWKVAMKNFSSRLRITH
Method in brief: as §1

[3] = molecular target: T3, UniProt Q8VG53
T3 sequence (whole entry): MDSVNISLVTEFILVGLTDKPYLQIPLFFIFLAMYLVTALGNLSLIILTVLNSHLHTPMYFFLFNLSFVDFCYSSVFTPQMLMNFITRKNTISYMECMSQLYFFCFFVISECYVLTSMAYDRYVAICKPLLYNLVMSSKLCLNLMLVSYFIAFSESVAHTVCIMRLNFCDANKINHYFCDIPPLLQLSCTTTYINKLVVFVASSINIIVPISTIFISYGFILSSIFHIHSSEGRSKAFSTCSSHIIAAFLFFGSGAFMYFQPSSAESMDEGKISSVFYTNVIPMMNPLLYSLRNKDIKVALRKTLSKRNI
Method in brief: as §1

[4] = molecular target: T4, UniProt Q8VG64
T4 sequence (whole entry): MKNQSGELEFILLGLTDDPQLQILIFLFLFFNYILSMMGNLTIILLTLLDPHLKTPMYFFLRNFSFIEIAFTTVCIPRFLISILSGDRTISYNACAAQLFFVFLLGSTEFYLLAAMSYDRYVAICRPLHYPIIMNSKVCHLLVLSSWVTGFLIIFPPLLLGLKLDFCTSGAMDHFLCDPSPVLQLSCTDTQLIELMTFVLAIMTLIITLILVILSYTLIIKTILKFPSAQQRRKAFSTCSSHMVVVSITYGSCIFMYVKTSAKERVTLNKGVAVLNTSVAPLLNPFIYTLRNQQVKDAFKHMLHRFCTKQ
Method in brief: as §1

[5] = molecular target: T5, UniProt Q8VG77
T5 sequence (whole entry): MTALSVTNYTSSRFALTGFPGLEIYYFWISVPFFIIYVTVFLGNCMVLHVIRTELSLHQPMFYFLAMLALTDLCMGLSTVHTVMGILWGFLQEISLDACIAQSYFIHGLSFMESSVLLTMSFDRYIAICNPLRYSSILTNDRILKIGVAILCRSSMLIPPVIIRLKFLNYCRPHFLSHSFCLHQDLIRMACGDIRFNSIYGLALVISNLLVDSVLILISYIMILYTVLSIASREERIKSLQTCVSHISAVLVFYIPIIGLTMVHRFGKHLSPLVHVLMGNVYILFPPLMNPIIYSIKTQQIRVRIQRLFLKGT
Method in brief: as §1

[6] = molecular target: T6, UniProt Q8VG96
T6 sequence (whole entry): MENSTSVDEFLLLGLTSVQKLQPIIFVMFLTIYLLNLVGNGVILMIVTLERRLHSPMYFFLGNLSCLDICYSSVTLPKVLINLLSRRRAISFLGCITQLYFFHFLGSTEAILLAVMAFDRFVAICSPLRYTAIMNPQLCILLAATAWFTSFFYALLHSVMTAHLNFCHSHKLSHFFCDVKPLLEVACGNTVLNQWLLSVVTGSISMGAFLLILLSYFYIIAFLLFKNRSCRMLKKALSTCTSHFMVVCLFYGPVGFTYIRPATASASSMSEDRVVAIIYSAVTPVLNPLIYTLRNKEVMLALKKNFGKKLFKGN
Method in brief: as §1

[7] = molecular target: T7, UniProt Q8VGB9
T7 sequence (whole entry): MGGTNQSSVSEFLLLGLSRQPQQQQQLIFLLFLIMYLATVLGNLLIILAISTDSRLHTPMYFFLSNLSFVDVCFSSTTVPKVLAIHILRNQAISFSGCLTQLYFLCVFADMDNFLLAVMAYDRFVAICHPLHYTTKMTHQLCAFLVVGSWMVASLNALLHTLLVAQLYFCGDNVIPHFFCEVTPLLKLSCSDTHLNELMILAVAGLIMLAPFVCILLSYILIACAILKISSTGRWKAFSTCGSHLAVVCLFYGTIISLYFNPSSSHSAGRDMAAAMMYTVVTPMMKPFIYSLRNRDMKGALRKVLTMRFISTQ
Method in brief: as §1

[8] = molecular target: T8, UniProt Q8VGC6
T8 sequence (whole entry): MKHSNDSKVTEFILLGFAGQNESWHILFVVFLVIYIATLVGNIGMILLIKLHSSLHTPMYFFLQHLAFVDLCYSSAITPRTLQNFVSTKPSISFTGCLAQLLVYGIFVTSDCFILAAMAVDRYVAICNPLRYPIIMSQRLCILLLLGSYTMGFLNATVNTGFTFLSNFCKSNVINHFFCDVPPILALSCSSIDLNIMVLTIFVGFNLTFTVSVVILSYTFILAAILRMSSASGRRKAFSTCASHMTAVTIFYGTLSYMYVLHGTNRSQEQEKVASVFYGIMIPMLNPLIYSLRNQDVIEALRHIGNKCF
Method in brief: as §1

[9] = molecular target: T9, UniProt Q8VGD7
T9 sequence (whole entry): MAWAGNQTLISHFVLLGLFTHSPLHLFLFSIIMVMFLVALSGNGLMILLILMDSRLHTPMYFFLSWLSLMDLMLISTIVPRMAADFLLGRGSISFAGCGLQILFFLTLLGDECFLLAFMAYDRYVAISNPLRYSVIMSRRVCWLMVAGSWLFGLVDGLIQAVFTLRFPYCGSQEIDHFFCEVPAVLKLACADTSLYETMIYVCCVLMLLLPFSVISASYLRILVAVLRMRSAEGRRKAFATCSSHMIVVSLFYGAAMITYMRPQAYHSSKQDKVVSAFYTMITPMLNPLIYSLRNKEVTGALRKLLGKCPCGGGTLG
Method in brief: as §1

[10] = molecular target: T10, UniProt Q8VGH1
T10 sequence (whole entry): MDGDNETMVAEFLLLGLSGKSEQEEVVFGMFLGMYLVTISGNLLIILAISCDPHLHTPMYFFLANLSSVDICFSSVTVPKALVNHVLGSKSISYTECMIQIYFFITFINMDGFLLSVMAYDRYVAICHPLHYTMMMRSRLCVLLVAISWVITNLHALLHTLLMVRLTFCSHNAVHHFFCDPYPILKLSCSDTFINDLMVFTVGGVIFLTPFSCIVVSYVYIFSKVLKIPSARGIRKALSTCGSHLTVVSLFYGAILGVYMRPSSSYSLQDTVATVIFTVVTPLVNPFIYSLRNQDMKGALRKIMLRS
Method in brief: as §1

[11] = molecular target: T11, UniProt Q8VGJ1
T11 sequence (whole entry): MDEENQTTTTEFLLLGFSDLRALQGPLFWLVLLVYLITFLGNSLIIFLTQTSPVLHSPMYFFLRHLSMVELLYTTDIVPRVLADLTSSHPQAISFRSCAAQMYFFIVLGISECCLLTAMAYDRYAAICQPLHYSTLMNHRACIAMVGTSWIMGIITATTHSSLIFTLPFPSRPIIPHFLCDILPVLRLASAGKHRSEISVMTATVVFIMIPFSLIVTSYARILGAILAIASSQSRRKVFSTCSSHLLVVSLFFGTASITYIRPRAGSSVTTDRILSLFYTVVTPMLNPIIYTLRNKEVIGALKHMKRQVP
Method in brief: as §1

[12] = molecular target: T12, UniProt Q8VGJ3
T12 sequence (whole entry): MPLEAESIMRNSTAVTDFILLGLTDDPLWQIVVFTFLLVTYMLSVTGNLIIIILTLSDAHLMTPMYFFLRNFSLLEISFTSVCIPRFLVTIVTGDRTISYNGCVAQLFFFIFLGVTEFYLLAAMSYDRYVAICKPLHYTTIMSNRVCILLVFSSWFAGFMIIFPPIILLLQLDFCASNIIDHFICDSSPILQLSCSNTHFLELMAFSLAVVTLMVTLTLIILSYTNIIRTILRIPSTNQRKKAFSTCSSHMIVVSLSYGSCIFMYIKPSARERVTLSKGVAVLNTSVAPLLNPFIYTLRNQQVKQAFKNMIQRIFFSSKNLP
Method in brief: as §1

[13] = molecular target: T13, UniProt Q8VGJ5
T13 sequence (whole entry): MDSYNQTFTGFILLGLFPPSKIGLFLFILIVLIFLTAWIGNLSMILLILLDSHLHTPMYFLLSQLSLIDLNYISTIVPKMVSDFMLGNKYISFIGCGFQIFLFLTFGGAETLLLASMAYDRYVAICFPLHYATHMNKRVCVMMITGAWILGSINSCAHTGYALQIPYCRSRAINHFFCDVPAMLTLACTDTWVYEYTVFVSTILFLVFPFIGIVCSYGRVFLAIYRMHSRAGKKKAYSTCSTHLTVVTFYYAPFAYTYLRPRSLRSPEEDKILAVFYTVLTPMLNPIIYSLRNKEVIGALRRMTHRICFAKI
Method in brief: as §1

[14] = molecular target: T14, UniProt Q8VGL0
T14 sequence (whole entry): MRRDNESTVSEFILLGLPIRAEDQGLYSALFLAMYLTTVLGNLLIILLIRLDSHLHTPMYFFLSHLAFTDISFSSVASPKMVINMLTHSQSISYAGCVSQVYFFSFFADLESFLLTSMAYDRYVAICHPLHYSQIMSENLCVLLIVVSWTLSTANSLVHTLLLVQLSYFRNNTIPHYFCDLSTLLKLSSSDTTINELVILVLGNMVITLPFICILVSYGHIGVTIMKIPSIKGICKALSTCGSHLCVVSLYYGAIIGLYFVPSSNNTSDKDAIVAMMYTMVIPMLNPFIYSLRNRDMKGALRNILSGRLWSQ
Method in brief: as §1

[15] = molecular target: T15, UniProt Q8VGL7
T15 sequence (whole entry): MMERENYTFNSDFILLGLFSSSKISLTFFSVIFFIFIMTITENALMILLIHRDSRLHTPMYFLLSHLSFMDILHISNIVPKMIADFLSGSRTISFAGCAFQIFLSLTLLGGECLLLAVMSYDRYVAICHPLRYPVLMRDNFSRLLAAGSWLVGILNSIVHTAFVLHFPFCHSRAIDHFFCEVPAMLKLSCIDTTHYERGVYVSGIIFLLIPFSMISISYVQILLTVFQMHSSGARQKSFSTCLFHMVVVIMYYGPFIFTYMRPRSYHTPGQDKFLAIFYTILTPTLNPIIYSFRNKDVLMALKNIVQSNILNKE
Method in brief: as §1

[16] = molecular target: UniProt Q8VG28
Sequence of UniProt Q8VG28 (Q8VG28 as listed by the source): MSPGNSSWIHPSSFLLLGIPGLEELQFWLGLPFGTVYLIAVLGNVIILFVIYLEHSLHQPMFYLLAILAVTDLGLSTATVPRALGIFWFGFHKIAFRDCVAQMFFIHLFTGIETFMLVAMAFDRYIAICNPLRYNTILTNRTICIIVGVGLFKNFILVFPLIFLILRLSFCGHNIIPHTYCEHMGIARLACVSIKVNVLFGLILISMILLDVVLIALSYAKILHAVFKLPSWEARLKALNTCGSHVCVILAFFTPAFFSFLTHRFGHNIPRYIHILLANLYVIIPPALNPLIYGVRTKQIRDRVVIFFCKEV
Method in brief: as §1

Compound	odorant receptor agonist call [1]	odorant receptor agonist call [2]	odorant receptor agonist call [3]	odorant receptor agonist call [4]	odorant receptor agonist call [5]	odorant receptor agonist call [6]	odorant receptor agonist call [7]	odorant receptor agonist call [8]	odorant receptor agonist call [9]	odorant receptor agonist call [10]	odorant receptor agonist call [11]	odorant receptor agonist call [12]	odorant receptor agonist call [13]	odorant receptor agonist call [14]	odorant receptor agonist call [15]	odorant receptor agonist call [16]
COc1cc(C(=O)O)ccc1O	active	inactive	inactive	inactive	inactive	inactive	inactive	inactive	inactive	inactive	inactive	inactive	inactive	inactive	inactive	–
O=C([O-])CCCCCCC(=O)[O-].[H+].[H+]	inactive	–	inactive	inactive	–	–	inactive	inactive	–	–	–	inactive	–	inactive	–	inactive
CC12CCC(CC1=O)C2(C)C (stereo not given)	inactive	inactive	inactive	inactive	inactive	inactive	inactive	inactive	active	inactive	inactive	inactive	inactive	active	inactive	–
CCC(=O)O	inactive	inactive	inactive	inactive	inactive	inactive	inactive	inactive	inactive	inactive	inactive	inactive	inactive	inactive	inactive	–
CC(=O)OCCc1ccccc1	inactive	–	inactive	inactive	–	–	inactive	inactive	–	–	–	inactive	–	inactive	–	–
